Here are results for seven molecules from publication PMC11526549 (Journal of Nanobiotechnology, 2024).

Series [1] is described as follows: LPS binding assay with BC probe. The arrangement: species or system E. coli. The settings on record: BC probe 10 µM, LPS 1 µM, Tris 50 mM pH 7.4; 0.125-64 µM peptide; n=3.
A short description of a further series: ζ-potential. The following applies: 80 µM in PBS pH 7.4, room temperature. It is filed as physicochemical.
In series [2] the test system is trypsin. Kind of series: Trypsin resistance of LPS-induced nanofibers versus nanoparticles, HPLC. The following applies: n=3. It is filed as in vitro ADME. In short, it runs like this:
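Peptide (80 µM), LPS (1 µM) and trypsin (10 µM) combined in different orders. In one arm LPS pre-forms nanofibers before trypsin; in another peptide is pre-incubated with trypsin before LPS. A non-specific assembly condition serves as reference. Peptide retention measured by HPLC and expressed as a ratio to that reference; n=3.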

Series [3] is described as follows: Proteolytic stability in trypsin, HPLC. It is filed as in vitro ADME. The settings on record: trypsin (1 w/v%). A digest of the protocol:
(§1)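 Test compound (2560 µM) incubated with 1 w/v% trypsin at 37 °C. Aliquots taken at 0.5, 1, 2, 4 and 6 h, diluted to 256 µM in 0.1% TFA/water and quantified by HPLC. Remaining peptide calculated as a time course; n=3.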

Series [4] has as its system E. coli CGMCC 1.90026. Description: Time-kill kinetics. It is filed as cell-based, Escherichia coli. The settings on record: 1×, 2× or 4× MIC. A digest of the protocol: (§2)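 Counts on MHA at 0, 0.5, 1, 2, 4, 6, 8, 10 and 24 h, in triplicate. MDK99 and MDK99.99 are the minimum times to 99% and 99.99% kill.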
Another series concerns E. coli ATCC 25922. Kind of series: Serum stability test. It is filed as in vitro ADME, Escherichia coli. The settings on record: 37°C, 8 h, MIC vs E. coli ATCC 25922.
Series [5] can be described thus: Particle size of self-assembled AMPs. It is filed as physicochemical. The following applies: 80 µM peptide, SEM/TEM. In short, it runs like this:
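Test compound at 80 µM, alone or with LPS or LTA (final 1 µM), imaged by SEM and TEM to assess assembly morphology and particle size.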

A short description of series [6]: LTA binding assay with BC probe. The following applies: BC probe 10 µM, LTA 1 µM, Tris 50 mM pH 7.4; 0.125-64 µM peptide; n=3. Further details: species or system S. aureus.
In series [7] the test system is S. aureus CGMCC 1.90032. Kind of series: Time-kill kinetics. It is filed as cell-based, Staphylococcus aureus. A digest of the protocol: as §2
Series [8] is described as follows: Metabolic stability in liver tissue homogenate, HPLC. It is filed as in vitro ADME. The following applies: mouse liver tissue homogenate 50 mg/mL, 8 h, mean of n=3.
A short description of series [9]: CMC determination with ANS fluorescent probe. It is filed as physicochemical. The settings on record: in PBS. In short, it runs like this:
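CMC is the crossing point of the 480 nm intensity plotted against log peptide concentration. A parallel run at 80 µM peptide adds LPS or LTA (final 1 µM) to test their effect on assembly.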

The test system of the next series is S. aureus. Kind of series: Membrane fluidity assay, Laurdan GP. It is filed as cell-based, Staphylococcus aureus. The settings on record: 5-80 µM, 1 h, n=3.
Series [10] relates to S. aureus CGMCC 1.90032. Description: Mutation-proof concentration. It is filed as cell-based, Staphylococcus aureus.
For series [11], the system named is S. aureus CGMCC 1.90032. Description: Mouse mastitis model. The settings on record: compared with NC group. It is filed as in vivo. In short, it runs like this: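 Female ICR mice 10 d post-partum, separated from pups 2 h before infection. Under anaesthesia, nipple tip trimmed 0.5 mm. Mid-log S. aureus CGMCC 1.90032 (PBS-washed, 1×10^3 CFU/mL, 100 µL) inoculated via the fourth-pair nipple ducts. Test compound (100 or 200 µM) given intraductally 3 h post-infection. Groups: uninfected, untreated, ceftiofur sodium 200 µM. Mammary and spleen organ indices recorded.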

Series [12] deals with E. coli CGMCC 1.90026. Description: Membrane integrity, PI uptake by flow cytometry. It is filed as cell-based, Escherichia coli. The following applies: range over 5-80 µM and both E. coli strains (Fig. 7A, Figure S15A). A digest of the protocol:
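Clinical E. coli CGMCC 1.90026 treated with test compound at 5, 20, 40 or 80 µM. Propidium iodide-positive cells counted by flow cytometry as the membrane penetration rate.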

The test system of another series is E. coli. Description: Cytoplasmic membrane potential, DiSC3. It is filed as cell-based, Escherichia coli. The settings on record: DiSC3-5, 5-80 µM, no dose-dependent effect. In short, it runs like this:
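Clinical isolate E. coli CGMCC 1.90026 exposed to test compound. Cytoplasmic membrane potential change followed with the potentiometric dye DiSC3-5.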

For series [13], the system named is E. coli CGMCC 1.90026. Description: Mutation-proof concentration. It is filed as cell-based, Escherichia coli.
Series [14] relates to E. coli liposomes (polar lipid extracts). Description: Membrane fluidity assay, Laurdan GP. The following applies: 5-80 µM, 1 h, concentration-dependent, n=3. It is filed as cell-based, Escherichia coli.
For series [15], the system named is E. coli CGMCC 1.90026. Kind of series: Mouse mastitis model. It is filed as in vivo. A digest of the protocol:
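Female ICR mice 10 d post-partum, pups removed 2 h before infection. Under anaesthesia, 0.5 mm trimmed from the fourth nipple pair. Mid-log E. coli CGMCC 1.90026 (PBS-washed, 5×10^3 CFU/mL, 100 µL) given through the nipple duct. 3 h later, test compound (100 or 200 µM) given via the mammary duct. Groups: uninfected, untreated, ceftiofur sodium 200 µM. Mammary TNF-α, IL-1β, IL-6 and IL-2 measured.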

In series [16] the test system is trypsin. Description: Proteolytic stability in trypsin, HPLC. The following applies: 1 w/v% trypsin, after 4 h, HPLC. It is filed as in vitro ADME. A digest of the protocol: as §1
Another series has as its system mouse erythrocytes. Description: Hemolysis assay. It is filed as cell-based. The following applies: 128 μM peptide, 8% mouse erythrocytes, 1 h, OD 540 nm; n=5. In short, it runs like this:
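Test compound (1–128 µM final) mixed 1:1 by volume with 8% mouse erythrocytes, 37 °C, 1 h. Spun 1500 rpm, 5 min, and supernatant A540 read. PBS set 0% and 0.1% Triton X-100 set 100%. Hemolysis (%) = (A_peptide−A0)/(A100−A0)×100.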

For series [17] the following is noted: cited from earlier work.
For series [18] the following is noted: in comparison to self-assembled nanoparticles CPC-2; cited from earlier work.
For series [19] the following is noted: cited from earlier work. The source holds these as a separate data set.

Read-outs that look alike come from different tables or passages of the source. Positions of bridges follow the written chain, without caps; N, C: chain ends. Residues, ends and D or L forms follow the SMILES beside them. *: point of attachment. Fmoc = O=C(OCC1c2ccccc2-c2ccccc21)*

As to `CC(C)C[C@H](NC(=O)[C@H](CCCCN)NC(=O)OCC1c2ccccc2-c2ccccc21)C(=O)N[C@H](C(=O)N[C@@H](Cc1ccccc1)C(=O)N[C@@H](Cc1ccccc1)C(=O)N[C@@H](CCCCN)C(=O)NCC(=O)N[C@@H](Cc1ccccc1)C(=O)N[C@@H](C)C(=O)N[C@@H](Cc1c[nH]c2ccccc12)C(=O)N[C@@H](CC(N)=O)C(=O)N[C@H](C(=O)N[C@H]1CSSC[C@@H](C(=O)N[C@@H](Cc2c[nH]cn2)C(=O)N[C@@H](CCCNC(=N)N)C(=O)N[C@@H](CCCNC(=N)N)C(=O)N[C@@H](C)C(=O)N[C@@H](CC(N)=O)C(N)=O)NC(=O)[C@H](C(C)C)NC(=O)[C@H](CCCNC(=N)N)NC(=O)[C@H](C(C)C)NC(=O)CNC(=O)[C@H](CC(N)=O)NC(=O)[C@H](CCCNC(=N)N)NC(=O)[C@H](Cc2ccc(O)cc2)NC(=O)[C@H](C(C)C)NC1=O)C(C)C)C(C)C` [FKN] (Fmoc-KLVFFKGFAWNVCVYRNGVRVCHRRAN-NH2; disulfide 13-22), in series [1], the “affinity to LPS of E. coli” value was “even greater than that of N6”. The same molecule gave a zeta-potential in the series “ζ-potential” of 24 mV. In the series with trypsin [2] (80 µM peptide pre-incubated with LPS 1 µM, then trypsin 10 µM 0.5 h), the “protein retention rate of nanofibers” value stood at 90.1%. Moreover, the “protein retention rate of nanoparticles” value with trypsin [2] (80 µM peptide without LPS pre-assembly, trypsin 10 µM 0.5 h) worked out at 76.63%. The molecule also gave an amount remaining at 6 h, 2560 µM in [3] (peptide retention rate, 1 w/v% trypsin, 6 h, HPLC, mean of n=3) of 44.2%. For the same molecule, the “time to complete eradication” value with E. coli CGMCC 1.90026 [4] is ≤ 4 h. Moreover, in the series on E. coli ATCC 25922, the “MIC after incubation in 25% serum” value is on record as “stable MICs”. Moreover, in [5], the “particle sizes of nanoparticles” value came to 69.78±11.56 nm. Further, the “affinity to LTA of S. aureus” value in series [6] is recorded as “even greater than that of N6”. Besides, the “time to complete kill” value in the series on S. aureus CGMCC 1.90032 [7] (various concentrations) is ≤ 1 h. For the same molecule, the “peptide retention rate in liver tissue” value in [8] was 33.93%. The “critical micelle concentration (CMC)” value in series [9] (ANS 25.6 µM, 1 h, fluorescence at 480 nm vs log concentration) is listed as 7.94 µM.

`CC(C)[C@@H]1NC(=O)CNC(=O)[C@H](CC(N)=O)NC(=O)[C@H](CCCNC(=N)N)NC(=O)[C@H](Cc2ccc(O)cc2)NC(=O)[C@H](C(C)C)NC(=O)[C@@H](NC(=O)[C@@H](NC(=O)[C@H](CC(N)=O)NC(=O)[C@H](Cc2c[nH]c3ccccc23)NC(=O)[C@H](C)NC(=O)[C@H](Cc2ccccc2)NC(=O)CN)C(C)C)CSSC[C@@H](C(=O)N[C@@H](Cc2c[nH]cn2)C(=O)N[C@@H](CCCNC(=N)N)C(=O)N[C@@H](CCCNC(=N)N)C(=O)N[C@@H](C)C(=O)N[C@@H](CC(N)=O)C(N)=O)NC(=O)[C@H](C(C)C)NC(=O)[C@H](CCCNC(=N)N)NC1=O` [N6] (H-GFAWNVCVYRNGVRVCHRRAN-NH2; disulfide 7-16): the “time to complete eradication” value in the series with E. coli CGMCC 1.90026 [4] was ≤ 4 h. Also, the results for the “Laurdan GP (membrane fluidity)” value (with S. aureus; in [14]) were “also increased” and “significant increase in Laurdan GP”, respectively. The “SI (MPCs/MIC)” value in the series with S. aureus CGMCC 1.90032 [10] and with E. coli CGMCC 1.90026 [13] was 6.4 throughout. This molecule returned an MDK99 in the series on S. aureus CGMCC 1.90032 [7] (minimum time for 99% sterilization) of 1.45 h. Moreover, the MDK99.99 in the series on S. aureus CGMCC 1.90032 [7] (minimum time for 99.99% sterilization) worked out at 1.99 h. The “indices of the mammary gland and spleen” value in the series with S. aureus CGMCC 1.90032 [11] is recorded as “significantly decreased”. In addition, the “membrane penetration rates toward E. coli” value in the series on E. coli CGMCC 1.90026 [12] is given as 2.34 -80.7%. Also, the plasma membrane depolarization result with E. coli is “underwent depolarization”. Besides, the “histopathology of mammary gland (HE)” value with E. coli CGMCC 1.90026 [15] is reported as “significant improvement in inflammatory symptoms”. In addition, the “levels of inflammatory factors (TNF-α, IL-1ß, IL-6 and IL-2) in mammary tissue” value in the series with E. coli CGMCC 1.90026 [15] (100 or 200 µM, ELISA, n=4) is listed as “significantly reduced”. The “self-assembly by ANS fluorescence” value in [9] (fluorescence in direct correlation with concentration) is recorded as “incapable of self-assembling”.

`CC(C)[C@@H]1NC(=O)CNC(=O)[C@H](CC(N)=O)NC(=O)[C@H](CCCNC(=N)N)NC(=O)[C@H](Cc2ccc(O)cc2)NC(=O)[C@H](C(C)C)NC(=O)[C@@H](NC(=O)[C@@H](NC(=O)[C@H](CC(N)=O)NC(=O)[C@H](Cc2c[nH]c3ccccc23)NC(=O)[C@H](C)NC(=O)[C@H](Cc2ccccc2)NC(=O)CN)C(C)C)CSSC[C@@H](C(=O)N[C@@H](Cc2cnc[nH]2)C(=O)N[C@@H](CCCNC(=N)N)C(=O)N[C@@H](CCCNC(=N)N)C(=O)N[C@@H](C)C(=O)N[C@@H](CC(N)=O)C(N)=O)NC(=O)[C@H](C(C)C)NC(=O)[C@H](CCCNC(=N)N)NC1=O` [N6] (H-GFAWNVCVYRNGVRVCHRRAN-NH2; disulfide 7-16): in the series with trypsin [16], the degradation in trypsin result was “completely degraded”. The metabolised at 0.5 h, 2560 µM in [3] was > 50%. Further, in the series with mouse erythrocytes, the hemolysis rate entry is “no hemolysis”. The “MIC after incubation in 25% serum” value against E. coli ATCC 25922 is listed as “twofold”. Further, the “peptide retention rate in liver tissue” value in [8] is given as “less than 9.76%”.

For BP-KFFVLK-RLKLILKSK [BET], the “time to complete transformation from nanoparticles to nanofibers” value in [17] (LPS induction) is on record as 72 h.

Consider BP-KLVFF -RLYLRIGRR [HDMP], for which the “time to complete transformation from nanoparticles to nanofibers” value in series [17] (LTA induction) is 48 h.

Turning to “Chitosan-GPLGVRGC-PEG2000- CGGG(KLAKLAK)2 [CPC-1]”, the “prolongation of the half-life at the site of infection” value in series [18] is reported as “fourfold”.

As to FLGALFRALSRLL [PTP-7], the stability in serum was 2 h in series [19] (before self-assembly) and “more than 5 h” in [19] (by self-assembly technology).
